# How the values were obtained:
# [1] = system: Mycolicibacterium smegmatis; assay: Antimycobacterial activity against Mycobacterium smegmatis MC2 155 after 3 days by broth macrodilution method; type: functional; conditions: str. MC2 155, 72 h
# [2] = system: Enterococcus faecalis; assay: Bactericidal activity against vancomycin resistant Enterococcus faecalis 501 after 18 to 20 hrs by broth microdilution method; type: functional
# How it was run: (§1)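 EUCAST microdilution in BHI broth. Inoculum from 20–24 h colonies on 5% sheep blood BHI agar, final 3×10^4 CFU/mL, 18–20 h aerobic at 37 °C, plate reader, at least duplicate.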
# [3] = system: Escherichia coli; assay: Antibacterial activity against Escherichia coli DH10beta harboring pHuLUC3 after 18 to 20 hrs by microdilution method; type: functional
# How it was run: (§2)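 EUCAST broth microdilution in LB broth. Inoculum prepared by direct colony suspension from 20–24 h LB agar (E. coli DH10β) or 5% sheep blood BHI agar (MRSA USA300) growth. Final inoculum 2×10^4 CFU/mL, 18–20 h aerobic at 37 °C, growth read on a plate reader, at least duplicate.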
# [4] = system: Acinetobacter baumannii; assay: Antibacterial activity against Acinetobacter baumannii ATCC BAA-1605 after 18 to 20 hrs by broth microdilution method; type: functional
# How it was run: (§3)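 Broth microdilution per EUCAST in TSB broth. Inoculum prepared by CLSI direct colony suspension from 20–24 h TSA colonies, final 3×10^4 CFU/mL. Aerobic incubation for 18–20 h at 37 °C, growth read on plate reader, at least one duplicate.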
# [5] = system: Staphylococcus aureus; assay: Induction of membrane integrity impairment in Staphylococcus aureus USA300 assessed as cells with intact membrane at 2 ug/ml measured after 30 mins by Baclight assay relative to control; type: functional
# How it was run: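 LIVE/DEAD BacLight fluorescence assay. Dye was then added and incubated 15 min in the dark at room temperature. Intact membrane % came from a live/dead (isopropanol-killed) standard curve, at least triplicate, mean±SD.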
# [6] = system: Escherichia coli; assay: Bactericidal activity against Escherichia coli DH10beta harboring pHuLUC3 after 18 to 20 hrs by microdilution method; type: functional; how it was run: as §2
# [7] = system: Klebsiella pneumoniae; assay: Antibacterial activity against Klebsiella pneumoniae ATCC 700603 after 18 to 20 hrs by broth microdilution method; type: functional; how it was run: as §3
# [8] = system: Escherichia coli; assay: Bactericidal activity against Escherichia coli D22 after 18 to 20 hrs by microdilution method; type: functional
# [9] = system: Saccharomyces cerevisiae; assay: Antibacterial activity against Saccharomyces cerevisiae after 18 to 20 hrs by microdilution method
# How it was run: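 Microdilution in YEP broth against wild-type yeast grown on YEP agar. Final inoculum 1×10^5 CFU/mL. Read after 18–20 h aerobic incubation at 30 °C on plate reader, at least one duplicate.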
# [10] = system: Staphylococcus aureus; assay: Antibacterial activity against methicillin-resistant Staphylococcus aureus USA300 after 18 to 20 hrs by microdilution method; type: functional; how it was run: as §2
# [11] = system: Staphylococcus aureus; assay: Antibacterial activity against methicillin-resistant Staphylococcus aureus 1653 after 18 to 20 hrs by broth microdilution method; type: functional
# How it was run: (§4)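 EUCAST broth microdilution in LB broth. Inoculum from 20–24 h colonies on 5% sheep blood BHI agar, final 3×10^4 CFU/mL, 18–20 h aerobic at 37 °C, plate reader, at least duplicate.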
# [12] = system: Mycolicibacterium smegmatis; assay: Antimycobacterial activity against Mycobacterium smegmatis MC2 155 after 94 to 98 hrs by microdilution method; type: functional; conditions: str. MC2 155
# How it was run: (§5)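 Microdilution in TSB broth. Inoculum from colonies grown 96 h on TSA, final 1×10^5 CFU/mL, aerobic 94–98 h at 37 °C, growth read on a plate reader, at least duplicate.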
# [13] = Stability of the compound in water; type: physicochemical; conditions: buffer
# [14] = system: Staphylococcus aureus; assay: Bactericidal activity against methicillin-resistant Staphylococcus aureus USA300 after 18 to 20 hrs by microdilution method; type: functional; how it was run: as §2
# [15] = system: Acinetobacter baumannii; assay: Antibacterial activity against Acinetobacter baumannii ATCC 19606 after 18 to 20 hrs by broth microdilution method; type: functional; conditions: ATCC 19606 = CIP 70.34 = JCM 6841; how it was run: as §3
# [16] = system: Mycolicibacterium smegmatis; assay: Bactericidal activity against Mycobacterium smegmatis MC2 155 after 96 hrs by microdilution method; type: functional; conditions: str. MC2 155, 96 h; how it was run: as §5
# [17] = system: Bacillus subtilis; assay: Antibacterial activity against Bacillus subtilis ATCC 6051 after 18 to 20 hrs by broth microdilution method; type: functional
# How it was run: (§6)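 Broth microdilution per EUCAST in LB broth. Inoculum from 20–24 h colonies by CLSI direct colony suspension (LB agar for E. coli), final 2×10^4 CFU/mL. Read after 18–20 h aerobic incubation at 37 °C on plate reader, at least one duplicate.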
# [18] = system: Staphylococcus aureus; assay: Bactericidal activity against methicillin-resistant Staphylococcus aureus 1653 after 18 to 20 hrs by broth microdilution method; type: functional; how it was run: as §4
# [19] = system: Klebsiella pneumoniae; assay: Antibacterial activity against Klebsiella pneumoniae ATCC 13882 after 18 to 20 hrs by broth microdilution method; type: functional; how it was run: as §3
# [20] = Solubility of the compound in water; type: physicochemical; conditions: buffer
# [21] = system: Enterococcus faecalis; assay: Antibacterial activity against vancomycin resistant Enterococcus faecalis 501 after 18 to 20 hrs by broth microdilution method; type: functional; how it was run: as §1
# [22] = system: Escherichia coli; assay: Antibacterial activity against N43 CGSC 5583 knock out Escherichia coli after 18 to 20 hrs by microdilution method; type: functional; how it was run: as §6
# [23] = system: Pseudomonas aeruginosa; assay: Antibacterial activity against Pseudomonas aeruginosa PA0001 after 18 to 20 hrs by broth microdilution method; type: functional
# How it was run: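 EUCAST broth microdilution in LB broth. Inoculum from 20–24 h LB agar colonies (CLSI direct colony suspension), final 3×10^4 CFU/mL. Aerobic incubation 18–20 h at 37 °C, plate-reader read-out, at least one duplicate.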
# [24] = Stability of the compound in solid state; type: physicochemical
# [25] = Stability of the compound in organic solvent; type: physicochemical
# [26] = system: Streptococcus pneumoniae; assay: Antibacterial activity against Streptococcus pneumoniae R6 after 18 to 20 hrs by broth microdilution method; type: functional
# How it was run: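 Broth microdilution per EUCAST in BHI broth. Inoculum from colonies on BHI agar with 5% sheep blood, final 5×10^4 CFU/mL. Read after 18–20 h anaerobic incubation at 37 °C.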
# [27] = system: Bacillus subtilis; assay: Bactericidal activity against Bacillus subtilis ATCC 6051 after 18 to 20 hrs by broth microdilution method; type: functional
# [28] = system: Streptococcus pneumoniae; assay: Bactericidal activity against Streptococcus pneumoniae R6 after 18 to 20 hrs by broth microdilution method; type: functional
# [29] = system: Escherichia coli; assay: Antibacterial activity against Escherichia coli D22 after 18 to 20 hrs by microdilution method; type: functional; how it was run: as §6
# [30] = system: Staphylococcus aureus; assay: Antibacterial activity against methicillin-resistant Staphylococcus aureus USA300 by broth microdilution method
smiles,measurement,setting,value
N[C@@H]1CONC1=O [CYCLOSERINE],MIC,[1],105 µg/mL
CC(=O)N(/N=N/c1ccc([N+](=O)[O-])cc1C(F)(F)F)c1ccc([N+](=O)[O-])cc1C(F)(F)F,MBC,[2],> 128 µg/mL
same,MIC,[3],64 µg/mL
same,MIC,[4],> 128 µg/mL
same,Cells with intact membrane,[5],103%
same,MBC,[6],> 128 µg/mL
same,MIC,[7],> 128 µg/mL
same,MBC,[8],> 128 µg/mL
same,MIC,[9],> 128 µg/mL
same,MIC,[10],0.25 µg/mL
same,MIC,[11],0.25 µg/mL
same,MIC,[12],16 µg/mL
same,Stability,[13],Stable
same,MBC,[14],0.25 µg/mL
same,MIC,[15],> 128 µg/mL
same,MBC,[16],128 µg/mL
same,MIC,[17],0.125 µg/mL
same,MBC,[18],0.5 µg/mL
same,MIC,[19],> 128 µg/mL
same,solubility,[20],Soluble
same,MIC,[21],4 µg/mL
same,MIC,[22],> 128 µg/mL
same,MIC,[23],> 128 µg/mL
same,Stability,[24],Stable
same,Stability,[25],Stable
same,MIC,[26],0.06 µg/mL
same,MBC,[27],4 µg/mL
same,MBC,[28],0.5 µg/mL
same,MIC,[29],1 µg/mL
CCOC(=O)/C=C/[N+](CC)(CC)CC.O=[N+]([O-])c1ccc(/N=N/[N-]c2ccc([N+](=O)[O-])cc2C(F)(F)F)c(C(F)(F)F)c1,Stability,[13],Stable
same,solubility,[20],Soluble
same,Stability,[24],Stable
same,Stability,[25],Stable
CC[N+](/C=C/C(=O)OC)(CC)CC.O=[N+]([O-])c1ccc(/N=N/[N-]c2ccc([N+](=O)[O-])cc2C(F)(F)F)c(C(F)(F)F)c1,Stability,[13],Stable
same,solubility,[20],Soluble
same,Stability,[24],Stable
same,Stability,[25],Stable
CC[C@H]1OC(=O)[C@H](C)[C@@H](O[C@H]2C[C@@](C)(OC)[C@@H](O)[C@H](C)O2)[C@H](C)[C@@H](O[C@@H]2O[C@H](C)C[C@H](N(C)C)[C@H]2O)[C@](C)(O)C[C@@H](C)C(=O)[C@H](C)[C@@H](O)[C@]1(C)O [ERYTHROMYCIN],MIC,[30],8 to 64 µg/mL
O=C(c1ccccc1F)N(/N=N/c1ccc([N+](=O)[O-])cc1C(F)(F)F)c1ccc([N+](=O)[O-])cc1C(F)(F)F,MIC,[3],> 128 µg/mL
same,MIC,[4],> 128 µg/mL
same,Cells with intact membrane,[5],103.8%
same,MIC,[7],> 128 µg/mL
same,MIC,[9],> 128 µg/mL
same,MIC,[10],0.25 µg/mL
same,MIC,[11],0.5 µg/mL
same,MIC,[12],16 µg/mL
same,Stability,[13],Stable
same,MBC,[14],0.5 µg/mL
same,MIC,[15],> 128 µg/mL
same,MBC,[16],128 µg/mL
same,MIC,[17],2 µg/mL
same,MBC,[18],4 µg/mL
same,MIC,[19],> 128 µg/mL
same,solubility,[20],Soluble
same,MIC,[21],> 128 µg/mL
same,MIC,[22],> 128 µg/mL
same,MIC,[23],> 128 µg/mL
same,Stability,[24],Stable
same,Stability,[25],Stable
same,MIC,[26],0.5 µg/mL
same,MBC,[27],> 64 µg/mL
same,MBC,[28],1 µg/mL
same,MIC,[29],> 128 µg/mL
CCN(CC)CC.O=[N+]([O-])c1ccc(/N=N/Nc2ccc([N+](=O)[O-])cc2C(F)(F)F)c(C(F)(F)F)c1,Stability,[13],Stable
same,solubility,[20],Soluble
same,Stability,[24],Stable
same,Stability,[25],Stable
CC1(C)S[C@@H]2[C@H](NC(=O)C(C(=O)O)c3ccccc3)C(=O)N2[C@H]1C(=O)O (some centres undefined) [CARBENICILLIN],MIC,[1],512 µg/mL
C/C(=C\C(=O)OCCCCCCCCC(=O)O)C[C@@H]1OC[C@H](C[C@@H]2O[C@H]2[C@@H](C)[C@H](C)O)[C@@H](O)[C@H]1O [MUPIROCIN],MIC,[30],0.5 to 64 µg/mL
